Active and inactive are the calls of the source. No cut-off for these calls is given here.
What was measured:
Rattus norvegicus [1] = assay: Volume of distribution at steady state in rat at 1 mg/kg, iv; type: ADME, organism-based; conditions: in vivo
How it was run: (§1)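 Rats were given compound at 1 mg/kg iv or 3 mg/kg po. Vehicle was DMSO, Tween 80 and normal saline. Values are the average of three determinations.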

Rattus norvegicus [2] = assay: Half life in rat at 1 mg/kg, iv; type: ADME, organism-based; conditions: in vivo
How it was run: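 Rats given 1 mg/kg intravenously; vehicle DMSO, Tween 80, normal saline; values are the average of three determinations.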

[3] = Cmax in rat at 3 mg/kg, po; type: ADME, organism-based; set-up: dose 3 mg/kg, route oral; conditions: in vivo
How it was run: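 Rats dosed orally at 3 mg/kg; vehicle DMSO, Tween 80, normal saline; values are the average of three determinations.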

[4] = Tmax in rat at 3 mg/kg, po; type: ADME, organism-based; conditions: in vivo; how it was run: as §1
Rattus norvegicus [5] = assay: Oral bioavailability in rat at 3 mg/kg; type: ADME, organism-based; conditions: in vivo; how it was run: as §1
[6] = Drug metabolism in mouse liver microsomes assessed as (S,E)-N-(4-amino-6-methylene-5-(4-phenoxyphenyl)-7,8-dihydro-6H-pyrimido[5,4-b]pyrrolizin-7-yl)-3-hydroxyacrylamide formation after 3 hrs; type: ADME, microsome
[7] = Drug metabolism in rat liver microsomes assessed as (S,E)-N-(4-amino-6-methylene-5-(4-phenoxyphenyl)-7,8-dihydro-6H-pyrimido[5,4-b]pyrrolizin-7-yl)-3-hydroxyacrylamide formation after 3 hrs; type: ADME, microsome
TMD8 [8] = assay: Antiproliferative activity against human TMD8 cells after 72 hrs by MTT assay; type: functional, cell-based; conditions: TMD8, 72 h
How it was run: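 Cells grown in RPMI-1640 with FBS at 37 °C, 5% CO2. Seeded and grown 2 h, then treated with various concentrations in PBS solution, each in triplicate, and cultured a further 72 h. Viability read by MTT. IC50 from the Logit method, given as mean ± SD of three independent determinations.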

[9] = molecular target: Tyrosine-protein kinase Blk (Homo sapiens, UniProt P51451); assay: Inhibition of recombinant human BLK using Poly(Glu, Tyr) 4:1 as substrate after 1 hr by ELISA
Sequence of Tyrosine-protein kinase Blk (P51451 whole entry): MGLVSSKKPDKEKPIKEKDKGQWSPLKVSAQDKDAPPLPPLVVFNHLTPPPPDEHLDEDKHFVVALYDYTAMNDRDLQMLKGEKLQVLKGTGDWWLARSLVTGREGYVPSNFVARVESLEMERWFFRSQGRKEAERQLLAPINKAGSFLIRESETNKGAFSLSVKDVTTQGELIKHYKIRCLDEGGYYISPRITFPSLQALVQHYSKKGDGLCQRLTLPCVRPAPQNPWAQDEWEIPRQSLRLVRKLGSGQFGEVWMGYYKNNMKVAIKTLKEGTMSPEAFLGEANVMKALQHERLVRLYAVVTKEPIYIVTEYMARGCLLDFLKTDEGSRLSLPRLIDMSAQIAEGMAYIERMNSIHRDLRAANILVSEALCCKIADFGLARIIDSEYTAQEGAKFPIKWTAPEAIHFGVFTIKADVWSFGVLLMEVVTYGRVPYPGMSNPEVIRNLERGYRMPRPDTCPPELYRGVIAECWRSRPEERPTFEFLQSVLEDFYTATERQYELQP
How it was run: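 Purchased active kinase incubated with compound on wells precoated with 20 µg/mL poly(Glu,Tyr) 4:1, in 50 mM HEPES pH 7.4, 20 mM MgCl2, 0.1 mM MnCl2, 0.2 mM Na3VO4, 1 mM DTT, 5 µM ATP, 37 °C, 1 h. Phosphotyrosine detected with PY99 antibody, HRP secondary, OPD, A492. IC50 as mean of duplicates.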

[10] = molecular target: Epidermal growth factor receptor (Homo sapiens, UniProt P00533); assay: Inhibition of recombinant human EGFR using Poly(Glu, Tyr) 4:1 as substrate after 1 hr by ELISA
Sequence of Epidermal growth factor receptor (P00533 whole entry): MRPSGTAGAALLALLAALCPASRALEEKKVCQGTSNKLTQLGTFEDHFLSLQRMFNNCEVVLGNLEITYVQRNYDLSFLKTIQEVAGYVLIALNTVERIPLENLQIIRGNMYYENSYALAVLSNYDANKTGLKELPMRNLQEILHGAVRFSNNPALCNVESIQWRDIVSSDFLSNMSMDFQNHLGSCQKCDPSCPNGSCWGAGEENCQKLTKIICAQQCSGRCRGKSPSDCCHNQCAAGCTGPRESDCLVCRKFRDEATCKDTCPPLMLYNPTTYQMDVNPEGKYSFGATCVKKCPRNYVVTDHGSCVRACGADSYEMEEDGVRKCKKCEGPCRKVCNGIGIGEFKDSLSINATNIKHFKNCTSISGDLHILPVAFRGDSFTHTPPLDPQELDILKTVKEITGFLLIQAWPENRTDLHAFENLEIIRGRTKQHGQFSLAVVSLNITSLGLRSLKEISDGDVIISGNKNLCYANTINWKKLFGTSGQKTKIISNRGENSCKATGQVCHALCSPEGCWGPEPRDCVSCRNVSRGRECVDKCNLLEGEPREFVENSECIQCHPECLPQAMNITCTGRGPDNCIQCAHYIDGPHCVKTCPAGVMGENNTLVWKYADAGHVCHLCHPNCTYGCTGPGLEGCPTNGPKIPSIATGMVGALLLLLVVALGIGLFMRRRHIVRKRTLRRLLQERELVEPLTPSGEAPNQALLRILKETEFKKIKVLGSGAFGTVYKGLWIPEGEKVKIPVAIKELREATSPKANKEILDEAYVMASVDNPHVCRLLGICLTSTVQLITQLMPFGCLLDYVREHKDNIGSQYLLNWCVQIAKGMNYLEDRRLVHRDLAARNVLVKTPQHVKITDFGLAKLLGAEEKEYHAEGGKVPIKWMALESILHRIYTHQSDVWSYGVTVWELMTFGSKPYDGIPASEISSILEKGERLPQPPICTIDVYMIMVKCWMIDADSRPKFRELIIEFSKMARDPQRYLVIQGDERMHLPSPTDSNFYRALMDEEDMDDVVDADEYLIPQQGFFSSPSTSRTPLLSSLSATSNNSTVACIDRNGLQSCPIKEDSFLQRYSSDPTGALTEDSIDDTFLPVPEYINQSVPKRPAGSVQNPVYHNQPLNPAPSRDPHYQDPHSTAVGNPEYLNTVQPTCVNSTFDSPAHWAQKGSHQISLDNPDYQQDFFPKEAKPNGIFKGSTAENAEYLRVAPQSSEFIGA
How it was run: (§2)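 Kinase activity was measured by ELISA on wells precoated with 20 µg/mL poly(Glu,Tyr) 4:1. Enzyme was incubated with compound in 50 mM HEPES pH 7.4, 20 mM MgCl2, 0.1 mM MnCl2, 0.2 mM Na3VO4, 1 mM DTT with 5 µM ATP at 37 °C for 1 h. Phosphotyrosine was detected with PY99 antibody, HRP secondary and OPD, read at A492. IC50 is the mean of duplicates.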

[11] = molecular target: T1, Tyrosine-protein kinase Tec (Homo sapiens, UniProt P42680); assay: Inhibition of recombinant human TEC using Poly(Glu, Tyr) 4:1 as substrate after 1 hr by ELISA; how it was run: as §2
T1 sequence (P42680 whole entry): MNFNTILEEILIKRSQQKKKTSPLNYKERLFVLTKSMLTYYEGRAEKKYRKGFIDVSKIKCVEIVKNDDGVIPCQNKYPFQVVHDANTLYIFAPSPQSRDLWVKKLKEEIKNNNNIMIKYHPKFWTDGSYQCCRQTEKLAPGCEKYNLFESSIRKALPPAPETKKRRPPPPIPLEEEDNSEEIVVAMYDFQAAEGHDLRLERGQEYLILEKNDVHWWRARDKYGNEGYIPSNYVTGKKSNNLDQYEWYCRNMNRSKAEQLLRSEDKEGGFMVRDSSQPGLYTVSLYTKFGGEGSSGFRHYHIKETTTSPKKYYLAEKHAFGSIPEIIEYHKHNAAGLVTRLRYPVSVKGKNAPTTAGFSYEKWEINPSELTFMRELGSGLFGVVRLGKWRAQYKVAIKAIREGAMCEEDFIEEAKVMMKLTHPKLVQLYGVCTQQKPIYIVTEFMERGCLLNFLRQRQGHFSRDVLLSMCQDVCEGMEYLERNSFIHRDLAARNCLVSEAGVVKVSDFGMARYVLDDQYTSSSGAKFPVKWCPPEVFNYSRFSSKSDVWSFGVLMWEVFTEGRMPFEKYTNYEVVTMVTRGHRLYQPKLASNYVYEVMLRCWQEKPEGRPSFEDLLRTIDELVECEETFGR

[12] = molecular target: Proto-oncogene tyrosine-protein kinase receptor Ret (Homo sapiens, UniProt P07949); assay: Inhibition of recombinant human RET using Poly(Glu, Tyr) 4:1 as substrate after 1 hr by ELISA
Sequence of Proto-oncogene tyrosine-protein kinase receptor Ret (P07949 whole entry): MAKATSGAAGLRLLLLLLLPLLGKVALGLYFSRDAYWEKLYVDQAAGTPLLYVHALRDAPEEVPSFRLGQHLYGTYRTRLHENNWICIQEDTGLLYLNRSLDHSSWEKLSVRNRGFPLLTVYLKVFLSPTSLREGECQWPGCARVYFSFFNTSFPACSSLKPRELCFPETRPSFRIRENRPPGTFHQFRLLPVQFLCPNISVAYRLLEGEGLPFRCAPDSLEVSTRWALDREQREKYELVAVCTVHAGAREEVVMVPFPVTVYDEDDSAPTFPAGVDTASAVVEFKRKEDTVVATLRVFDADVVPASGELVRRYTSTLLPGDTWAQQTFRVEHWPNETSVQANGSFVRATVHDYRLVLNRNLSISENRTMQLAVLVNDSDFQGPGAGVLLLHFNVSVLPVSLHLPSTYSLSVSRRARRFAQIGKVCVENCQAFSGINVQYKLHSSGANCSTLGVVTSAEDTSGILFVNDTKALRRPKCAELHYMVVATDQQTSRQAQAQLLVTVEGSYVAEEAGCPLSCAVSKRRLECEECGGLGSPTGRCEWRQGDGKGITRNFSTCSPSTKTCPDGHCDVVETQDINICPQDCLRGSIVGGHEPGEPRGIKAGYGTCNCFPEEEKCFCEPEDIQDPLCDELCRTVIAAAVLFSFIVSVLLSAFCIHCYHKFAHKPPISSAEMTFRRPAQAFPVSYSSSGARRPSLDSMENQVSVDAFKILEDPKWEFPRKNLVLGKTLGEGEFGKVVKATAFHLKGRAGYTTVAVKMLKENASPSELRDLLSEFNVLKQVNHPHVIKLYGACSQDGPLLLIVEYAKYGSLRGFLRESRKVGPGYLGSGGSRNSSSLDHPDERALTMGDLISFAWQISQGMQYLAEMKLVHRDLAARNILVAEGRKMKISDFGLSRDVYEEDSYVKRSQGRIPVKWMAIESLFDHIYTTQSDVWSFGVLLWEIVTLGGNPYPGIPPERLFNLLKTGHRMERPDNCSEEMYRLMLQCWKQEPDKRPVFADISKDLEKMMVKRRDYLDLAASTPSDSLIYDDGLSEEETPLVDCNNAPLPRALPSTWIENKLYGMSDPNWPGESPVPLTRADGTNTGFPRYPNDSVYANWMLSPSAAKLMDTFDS

[13] = molecular target: Macrophage colony-stimulating factor 1 receptor (Homo sapiens, UniProt P07333); assay: Inhibition of recombinant human CSF1R using Poly(Glu, Tyr) 4:1 as substrate after 1 hr by ELISA; how it was run: as §2
Sequence of Macrophage colony-stimulating factor 1 receptor (P07333 whole entry): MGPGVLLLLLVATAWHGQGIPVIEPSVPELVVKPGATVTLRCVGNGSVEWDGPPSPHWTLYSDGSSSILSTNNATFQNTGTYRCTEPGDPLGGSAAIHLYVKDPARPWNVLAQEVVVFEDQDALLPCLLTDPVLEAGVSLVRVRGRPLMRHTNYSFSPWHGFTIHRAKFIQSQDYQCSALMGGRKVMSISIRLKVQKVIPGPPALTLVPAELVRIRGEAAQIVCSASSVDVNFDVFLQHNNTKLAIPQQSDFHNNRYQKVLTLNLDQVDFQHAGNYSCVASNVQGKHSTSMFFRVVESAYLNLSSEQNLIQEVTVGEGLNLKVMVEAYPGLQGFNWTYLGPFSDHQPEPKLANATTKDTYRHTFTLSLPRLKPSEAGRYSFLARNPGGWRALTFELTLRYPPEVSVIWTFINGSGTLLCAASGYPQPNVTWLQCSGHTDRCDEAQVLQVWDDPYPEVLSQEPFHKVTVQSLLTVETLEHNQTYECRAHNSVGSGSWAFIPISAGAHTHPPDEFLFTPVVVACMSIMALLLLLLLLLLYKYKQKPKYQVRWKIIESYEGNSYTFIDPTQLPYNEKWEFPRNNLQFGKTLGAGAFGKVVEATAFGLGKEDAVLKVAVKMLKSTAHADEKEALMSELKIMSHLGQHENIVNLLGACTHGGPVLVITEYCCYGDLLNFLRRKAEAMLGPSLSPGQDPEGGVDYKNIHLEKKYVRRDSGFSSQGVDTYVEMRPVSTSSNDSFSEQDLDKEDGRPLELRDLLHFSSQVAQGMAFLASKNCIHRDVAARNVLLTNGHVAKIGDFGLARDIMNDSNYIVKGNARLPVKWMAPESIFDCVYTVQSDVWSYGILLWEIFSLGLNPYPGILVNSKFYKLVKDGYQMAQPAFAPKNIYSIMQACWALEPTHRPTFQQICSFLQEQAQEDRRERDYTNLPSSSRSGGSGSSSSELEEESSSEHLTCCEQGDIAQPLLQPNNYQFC

[14] = molecular target: T2, Tyrosine-protein kinase BTK (Homo sapiens, UniProt Q06187); assay: Inhibition of BTK autophosphorylation at Y223 in human TMD8 cells after 4 hrs by Western blot method
T2 sequence (Q06187 whole entry): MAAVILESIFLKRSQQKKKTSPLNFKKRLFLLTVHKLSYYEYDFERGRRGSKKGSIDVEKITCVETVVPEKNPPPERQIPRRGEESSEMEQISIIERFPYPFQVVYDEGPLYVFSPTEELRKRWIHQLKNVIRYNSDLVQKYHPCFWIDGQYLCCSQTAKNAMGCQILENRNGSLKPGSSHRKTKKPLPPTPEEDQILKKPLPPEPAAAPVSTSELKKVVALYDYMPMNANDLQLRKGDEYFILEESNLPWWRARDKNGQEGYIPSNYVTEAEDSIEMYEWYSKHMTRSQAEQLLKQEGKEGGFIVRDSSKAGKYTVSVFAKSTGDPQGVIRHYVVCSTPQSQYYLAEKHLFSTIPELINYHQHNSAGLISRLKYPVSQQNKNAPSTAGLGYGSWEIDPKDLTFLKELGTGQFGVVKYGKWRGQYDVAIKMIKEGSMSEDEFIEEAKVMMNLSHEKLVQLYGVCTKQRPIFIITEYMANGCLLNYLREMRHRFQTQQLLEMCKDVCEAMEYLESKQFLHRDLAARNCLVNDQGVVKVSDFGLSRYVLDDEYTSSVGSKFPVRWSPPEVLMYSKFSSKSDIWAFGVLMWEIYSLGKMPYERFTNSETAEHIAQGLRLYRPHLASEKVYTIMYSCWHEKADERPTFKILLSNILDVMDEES

TMD8 [15] = assay: Cell cycle arrest in human TMD8 cells assessed as accumulation at G1 phase after 48 hrs by propidium iodide staining-based flow cytometric method; type: functional
TMD8 [16] = assay: Cell cycle arrest in human TMD8 cells assessed as accumulation at S phase at 1 nM after 48 hrs by propidium iodide staining-based flow cytometric method (reference value: 34.15%); type: functional
TMD8 [17] = assay: Cell cycle arrest in human TMD8 cells assessed as accumulation at G2 phase at 10 nM after 48 hrs by propidium iodide staining-based flow cytometric method (reference value: 14.53%); type: functional
How it was run: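 TMD8 cells in RPMI-1640 with FBS, 37 °C, 5% CO2, treated at indicated concentrations for 48 h; permeabilized cells stained with propidium iodide and analysed by flow cytometry for cell-cycle phase distribution. Three independent experiments, mean ± SD.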

TMD8 [18] = assay: Cell cycle arrest in human TMD8 cells assessed as accumulation at S phase at 100 nM after 48 hrs by propidium iodide staining-based flow cytometric method (reference value: 34.15%); type: functional
TMD8 [19] = assay: Induction of apoptosis in human TMD8 cells assessed as early apoptotic cells at 10 nM after 72 hrs by Annexin-FITC/propidium iodide staining-based flow cytometric method (reference value: 7.98%); type: functional
TMD8 [20] = assay: Induction of apoptosis in human TMD8 cells assessed as late apoptotic cells at 10 nM after 72 hrs by Annexin-FITC/propidium iodide staining-based flow cytometric method (reference value: 3.2%); type: functional
TMD8 [21] = assay: Induction of apoptosis in human TMD8 cells assessed as early apoptotic cells at 100 nM after 72 hrs by Annexin-FITC/propidium iodide staining-based flow cytometric method (reference value: 7.98%); type: functional
TMD8 [22] = assay: Induction of apoptosis in human TMD8 cells assessed as late apoptotic cells at 100 nM after 72 hrs by Annexin-FITC/propidium iodide staining-based flow cytometric method (reference value: 3.2%); type: functional
[23] = molecular target: T2, Tyrosine-protein kinase BTK; conditions: TMD8, 1 to 100 nM

For `C=CC(=O)N[C@@H]1Cn2c(c(-c3ccc(Oc4ccccc4)cc3)c3c(N)ncnc32)C1=C`, which Vdss (Rattus norvegicus [1]) is on record?
The Vdss was 1.3 L/kg.

And the t1/2 (Rattus norvegicus [2])?
Its t1/2 is 34.2 min.

And the Cmax [3]?
Its Cmax is 223 ng/mL.

What about the Tmax [4] of the same compound?
Its Tmax is 15 min.

And the F (Rattus norvegicus [5])?
The F was 18.3%.

And the Drug metabolism [6]?
Its Drug metabolism is “Metabolite_Detected”.

What about the Drug metabolism [7] of the same compound?
Its Drug metabolism is “Metabolite_Detected”.

What about the IC50 (TMD8 [8]) of the same compound?
Its IC50 is 16 nM.

What about the IC50 [9] of the same compound?
Its IC50 is 0.2 nM.

And the IC50 [10]?
The IC50 was 1.3 nM.

What about the IC50 [11] of the same compound?
The IC50 was 1.4 nM.

And the IC50 [12]?
Its IC50 is 20.3 nM.

What about the IC50 [13] of the same compound?
The IC50 was over 1000 nM.

And the IC50 [14]?
Its IC50 is under 10 nM.

And the Activity (TMD8 [15])?
The Activity was “Dose-dependent effect”.

And the Activity (TMD8 [16])?
The Activity was 25.22%.

And the Activity (TMD8 [17])?
The Activity was 11.12%.

And the Activity (TMD8 [18])?
Its Activity is 12.79%.

What about the Activity (TMD8 [19]) of the same compound?
The Activity was 27.6%.

What about the Activity (TMD8 [20]) of the same compound?
Its Activity is 12.5%.

What about the Activity (TMD8 [21]) of the same compound?
Its Activity is 34.5%.

What about the Activity (TMD8 [22]) of the same compound?
Its Activity is 14.8%.

What about the inhibition [23] of the same compound?
Its inhibition is “Active”.
